Assay outcomes as filed in PubChem.
VIM-2 inh: VIM-2 metallo-beta-lactamase inhibitors, primary screen, biochemical, epi-absorbance readout, Pseudomonas aeruginosa enzyme; 0.89% of 290,000 active; purified VIM-2, nitrocefin hydrolysis, epi-absorbance fluorescence; inhibition, % at 5.6 µM;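 active means inhibition above the mean of all tested compounds plus 3 SD, cutoff set per screening run, cut at about 7.5% in these data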;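 further: red hydrolysis product quenches plate fluorescence so inhibitors raise well fluorescence; 0% = enzyme with DMSO and 100% = DMSO without enzyme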
SUMO HTRF inh: inhibitors of in vitro SUMOylation cascade, primary screen, biochemical, HTRF, uHTS; SUMO-conjugating enzyme UBC9 (Homo sapiens), P63279; HTRF SUMOylation assay, SAE1/SAE2 + UBC9; inhibition, % at 35 µM; 0.36% of 290,000 active; in the data active means inhibition above about 50%, passing the limit was not always enough
Target sequence (P63279 whole entry, looked up): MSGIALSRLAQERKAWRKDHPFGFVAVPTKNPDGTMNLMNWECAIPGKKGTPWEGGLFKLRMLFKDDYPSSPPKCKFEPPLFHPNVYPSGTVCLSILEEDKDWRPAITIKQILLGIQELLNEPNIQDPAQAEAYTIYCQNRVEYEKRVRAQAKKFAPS
PHOSPHO1 block: PubChem AID 1565 | Phosphoethanolamine/phosphocholine phosphatase (Homo sapiens), Q8TCT1 | recombinant PHOSPHO1, absorbance phosphatase assay | inhibition, % at 13.3 µM | 1.1% of 290,000 active; in the data active means inhibition above about 60%
Target sequence (Q8TCT1 whole entry, looked up): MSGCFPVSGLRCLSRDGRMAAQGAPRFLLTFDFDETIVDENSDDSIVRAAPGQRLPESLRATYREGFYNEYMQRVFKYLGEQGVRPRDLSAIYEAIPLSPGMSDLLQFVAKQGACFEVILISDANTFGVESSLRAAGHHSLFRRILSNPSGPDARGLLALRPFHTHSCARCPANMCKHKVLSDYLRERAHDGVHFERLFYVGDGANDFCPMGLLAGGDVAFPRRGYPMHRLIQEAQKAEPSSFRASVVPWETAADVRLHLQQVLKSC
core dimer inh: inhibitors of HCV core protein dimerization, primary screen, biochemical, TR-FRET, high-throughput. TR-FRET GST/Flag-core106 dimerization, 1536-well. inhibition, % at 5 µM. 0.33% of 300,000 active. AID 1899, 2009;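 active means inhibition above the mean of all tested compounds plus 3 SD, set per screening campaign, cut at about 45% in these data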
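Assay system: tagged HCV core106 pair (GST and Flag); medium: KF-containing HEPES buffer, pH 7.45, DTT, CHAPS, BSA; also added: Eu donor and XL665 acceptor anti-tag antibodies; dosing: 5 µM single dose; timing: compound-protein-antibody incubation 4 h at 22.5 °C; signal: TR-FRET 671 and 617 nm emission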
IMP-1 inh-1: IMP-1 metallo-beta-lactamase inhibitors, primary screen, biochemical, epi-absorbance readout, Pseudomonas aeruginosa enzyme; metallo-beta-lactamase IMP-1 (Pseudomonas aeruginosa); purified IMP-1, nitrocefin hydrolysis, epi-absorbance fluorescence; inhibition, % at 5.6 µM; 0.45% of 290,000 active;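 active means inhibition above the mean plus 3 SD of all compounds in the same screening run, cut at about 4.5% in these data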;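 further: 0% = IMP-1 with DMSO and 100% = DMSO wells lacking enzyme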
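system = purified recombinant IMP-1 beta-lactamase | amount = 0.2 nM IMP-1, as dispensed | medium = HEPES buffer pH 7.1 with ZnSO4 and Brij 35 | times = 25 °C, 15 min preincubation, 25 min reaction | detection = plate fluorescence quenching by hydrolysis product, ex 480/em 530 nm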
HCV NS3 hel inh: inhibitors of HCV NS3 helicase, primary screen, biochemical, Cy5 molecular beacon fluorescence. Hepatitis C virus NS3 helicase. NS3 helicase DNA unwinding. inhibition, % at 10.9 µM. 0.56% of 290,000 active. AID 1800, 2009;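 active means inhibition above the mean of all tested compounds plus 3 SD, set per campaign, cut at about 35% in these data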;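 further: 0% = DMSO wells and 100% = thioflavine S control wells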
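Material: hepatitis C virus NS3 helicase domain fragment enzyme; measured by: Cy5 fluorescence, 0 and 60 min reads; control set: DMSO and thioflavine S; incubation: 60 min unwinding reaction at 25 °C after ATP addition; read-out basis: % inhibition from 60/0 min fluorescence ratio, DMSO 0%, thioflavine S 100%; repeats: singlicate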
IMP-1 inh-2: IMP-1 metallo-beta-lactamase inhibitors, confirmation, selectivity assay for selective VIM-2 inhibitor project, biochemical, epi-absorbance readout, triplicate | 1,300 tested, under 10 active | purified IMP-1, nitrocefin hydrolysis, epi-absorbance fluorescence | AID 1856, 2009 | inhibition, % at 5.6 µM | shares compounds with VIM-2 inh; call rule not given here;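 further: 0% = enzyme with vehicle and 100% = vehicle without enzyme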
VIM-2 FRET ctr: VIM-2 inhibitors in FRET format, confirmation, artefact control for selective VIM-2 inhibitor project, biochemical, epi-absorbance artifact exclusion. shares compounds with VIM-2 inh. purified VIM-2, CCF2 FRET substrate hydrolysis. inhibition, % at 5.6 µM. 23% of 1,300 active. AID 1857, 2009;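 active means inhibition above the mean of all tested compounds plus 3 SD, cut at about 19% in these data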;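 further: 0% = VIM-2 plus DMSO and 100% = no enzyme wells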
TEM-1 counter: TEM-1 serine beta-lactamase inhibitors, counter-screen for VIM-2 inhibitor project, biochemical, epi-absorbance, HTS | shares compounds with VIM-2 inh | Purified TEM-1, nitrocefin hydrolysis, epi-absorbance fluorescence | inhibition, % at 5.6 µM | 3% of 1,300 active;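 active means inhibition above that campaign's mean inhibition plus 3 SD, cut at about 0.46% in these data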;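 further: 0% = TEM-1 with DMSO and 100% = TEM-1 with 100 µM potassium clavulanate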
Target sequence (P62593 whole entry, looked up): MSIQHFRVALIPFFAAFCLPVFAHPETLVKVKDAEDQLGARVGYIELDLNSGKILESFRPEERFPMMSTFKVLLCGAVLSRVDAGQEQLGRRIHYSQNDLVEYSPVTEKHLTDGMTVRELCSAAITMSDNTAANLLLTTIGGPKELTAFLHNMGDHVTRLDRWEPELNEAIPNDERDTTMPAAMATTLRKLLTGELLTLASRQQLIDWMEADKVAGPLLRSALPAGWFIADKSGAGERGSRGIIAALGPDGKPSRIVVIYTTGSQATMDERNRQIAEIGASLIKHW
VIM-2 confirm 2: VIM-2 metallo-beta-lactamase inhibitors, confirmation, biochemical, epi-absorbance, hits shared with IMP-1 screen. 96% of 1,300 active. AID 2187, 2009. inhibition, % at 5.6 µM. shares compounds with VIM-2 inh. purified VIM-2, nitrocefin hydrolysis;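 active means inhibition of the VIM-2 beta-lactamase enzyme above about 11% from the earlier first-round screen, limit read from the data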;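 further: 0% = VIM-2 with DMSO and 100% = buffer wells without enzyme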
Starred values were filed as active, the others as inactive; / = no result shown. The list is not random: actives were taken first. Their share in the collection is about 3.1%.

SMILES	VIM-2 inh	SUMO HTRF inh	PHOSPHO1 block	core dimer inh	IMP-1 inh-1	HCV NS3 hel inh	others
CN1CCN(c2ccc([N+](=O)[O-])c3no[n+]([O-])c23)CC1	-0.9	54.6*	19.9	-12.4	-0.4	-1.9
Cc1cc(OC(C)C(=O)NCc2ccncc2)c2c3c(c(=O)oc2c1)CCCC3 (configuration not stated)	26.3*	/	-4.5	-6.0	3.1	32.4	IMP-1 inh-2=-2.5;VIM-2 FRET ctr=-4.1;TEM-1 counter=-9.3;VIM-2 confirm 2=31.7*
O=C1C(=O)c2cccc3cccc1c23	-0.1	21.4	3.8	-11.2	5.1*	16.7
CN(C)c1ccc2c(c1)N=C(c1ccco1)OP2(=S)N1CCOCC1 (configuration not stated)	-1.1	27.7	89.7*	-6.2	-3.0	4.3
Cc1cc(OC(C)C(=O)NCc2ccncc2)c2c3c(c(=O)oc2c1)CCC3 (configuration not stated)	26.4*	19.6	31.3	-0.5	-2.5	-2.1	IMP-1 inh-2=-3.0;VIM-2 FRET ctr=-2.2;TEM-1 counter=-8.4;VIM-2 confirm 2=41.7*
COC(=O)C1=CO[C@@H](C)[C@H]2CN3CC[C@]4(C(=O)Nc5ccccc54)[C@@H]3C[C@H]12	/	/	/	0.8	/	/
Cc1cc(OC(C)C(=O)NCc2cccnc2)c2c3c(c(=O)oc2c1)CCC3 (configuration not stated)	8.4*	4.3	18.1	1.0	-2.7	7.2
CN1C(=O)/C(=C\c2ccc(N3CCCCCC3)cc2)C(=O)NC1=S	0.1	11.4	-53.8	-5.7	0.5	-1.9
Cc1cc(OC(C)C(=O)NCC(O)c2ccccc2)c2c3c(c(=O)oc2c1)CCC3 (configuration not stated)	2.9	19.0	18.5	2.0	0.1	5.5
Cc1cc(C=C2C(=O)N(C)C(=S)N(C)C2=O)c(C)n1C1CCCCC1	-1.7	22.8	64.7*	24.5	2.3	21.9
CC[C@@H](C(N)=O)N1CCCC1=O	-3.4	3.4	15.8	11.6	-1.5	3.3
CN1CCC(n2nccc2N)CC1	0.7	-1.8	15.2	-3.1	1.7	11.0
O=[N+]([O-])c1ccc(-c2ccccc2)c([As](=O)(O)O)c1	75.8*	2.6	38.6	3.2	-1.0	7.8	IMP-1 inh-2=-3.3;VIM-2 FRET ctr=82.5*;TEM-1 counter=-3.4;VIM-2 confirm 2=79.6*
COC(=O)OCC12CCC(O1)C1(C)C(=O)OCC21 (configuration not stated)	0.1	2.1	-16.3	1.7	-2.1	-4.3
O=C1NC(=S)N(c2ccc(F)cc2)C(=O)/C1=C/c1ccco1	-3.2	65.6*	-28.7	76.9*	-2.0	34.8
Cc1cc(N2CCCCC2)ccc1C=C1C(=O)N(C)C(=S)N(C)C1=O	4.0	17.2	-11.3	1.0	7.4*	10.4
CN1C(=O)N(C)C(=O)C2(Cc3cc(N)ccc3N3CCN(c4ccccc4F)CC32)C1=O (configuration not stated)	-3.6	35.5	-5.4	23.8	-3.8	0.5
O=c1[nH]c(=O)n(Cc2ccco2)c(O)c1C=NCc1cccs1	0.4	24.7	21.3	-1.1	-2.1	2.1
CCCC(C)n1[nH]c(=O)c2c1NC(=O)CSC2c1ccccc1 (configuration not stated)	-0.7	2.2	11.6	-4.6	-2.4	2.4
Cc1c(N)c(C)c([N+](=O)[O-])c(C)c1[N+](=O)[O-]	-0.8	-2.5	11.7	1.4	-3.0	-4.0
Nc1c2c(nc3sc4c(c13)CCCC4)CCCC2	12.2*	14.7	-2.7	2.4	-4.4	7.3
Cc1nc2c(=O)n(C)c(=O)nc-2n(C)n1	0.4	103.0*	67.7*	55.3*	-3.7	4.2
CCN1C(=O)/C(=C/c2ccc3c(c2)CCN3CCCCl)C(=O)NC1=S	-0.3	25.1	-27.4	84.1*	1.4	16.0
CCOc1ccccc1C1SCC(=O)Nc2c1c(=O)[nH]n2C(CC)CC (configuration not stated)	10.7*	9.6	17.9	-0.7	-1.1	-2.0
O=c1[nH]c(=S)n(Cc2ccco2)c(O)c1C=NCc1cccs1	-2.3	19.9	95.4*	54.9*	-6.3	3.4
SMILES	VIM-2 inh	SUMO HTRF inh	PHOSPHO1 block	core dimer inh	IMP-1 inh-1	HCV NS3 hel inh	others
CC1=C(C/C(C)=C/c2ccccc2)/C(=C/CO)[C@H](O)[C@](C)(O)C12CC2	/	/	/	13.8	/	/
C[C@H]1C(=O)O[C@@H]2CCN3CC=C(COC(=O)[C@](C)(O)[C@]1(C)O)[C@H]23	/	/	/	8.3	/	/
CC(=O)Nc1nnc(CCN(CCc2nnc(NC(C)=O)s2)[N+](=O)[O-])s1	2.7	12.8	46.6	4.6	1.1	15.9
CN1CCN2c3ccc(N)cc3CC3(C(=O)NC(=O)NC3=O)C2C1 (configuration not stated)	0.1	78.9*	17.7	/	-5.8	25.0
CCOC(=O)c1ccc(NC(=O)c2c(O)[nH]c(=O)[nH]c2=O)cc1	58.8*	35.7	2.7	-1.9	77.5*	3.9
Nc1ccnn1C1CCNCC1	-0.6	11.1	21.1	1.1	25.0*	1.7
C=CCn1c(O)c(C(C)=NC2CCN(Cc3ccccc3)CC2)c(=O)[nH]c1=O	8.7*	-5.5	29.8	1.2	-2.9	-3.7
Oc1ccc(C(=C(Cl)Cl)c2ccc(O)cc2)cc1	-1.8	-8.8	15.9	0.5	-3.8	-40.6
CCOc1ccc(N=C2SCCCN2C)cc1	-3.2	10.5	-8.1	1.0	-2.5	-1.3
COC(=O)C1C=C2c3cccc4[nH]cc(c34)CC2N(C)C1 (configuration not stated)	6.0	44.0	29.8	/	6.8*	3.5
O=C(NC(=O)N1CCC2(CC1)OCCO2)c1ccc(Cl)cc1	-2.3	7.1	57.0	-2.7	-1.6	0.1
Cc1sc2c(c1C)C(c1ccc(C(C)(C)C)cc1)=NCC(=O)N2CC(=O)Nc1nccs1	-3.5	6.5	32.3	17.5	-0.5	-4.3
